Data reported in ChEMBL document CHEMBL3774321, “Systematic diversification of benzylidene heterocycles yields novel inhibitor scaffolds selective for Dyrk1A, Clk1 and CK2” (Eur J Med Chem, 2016).
The source made the active and inactive calls. The rule behind the calls is not given here.

Key:
[1] = target: T1, Serine/threonine-protein kinase haspin (Homo sapiens) (UniProt Q8TF76); assay: Inhibition of Haspin (unknown origin) at 5 uM relative to control
T1 sequence (whole entry): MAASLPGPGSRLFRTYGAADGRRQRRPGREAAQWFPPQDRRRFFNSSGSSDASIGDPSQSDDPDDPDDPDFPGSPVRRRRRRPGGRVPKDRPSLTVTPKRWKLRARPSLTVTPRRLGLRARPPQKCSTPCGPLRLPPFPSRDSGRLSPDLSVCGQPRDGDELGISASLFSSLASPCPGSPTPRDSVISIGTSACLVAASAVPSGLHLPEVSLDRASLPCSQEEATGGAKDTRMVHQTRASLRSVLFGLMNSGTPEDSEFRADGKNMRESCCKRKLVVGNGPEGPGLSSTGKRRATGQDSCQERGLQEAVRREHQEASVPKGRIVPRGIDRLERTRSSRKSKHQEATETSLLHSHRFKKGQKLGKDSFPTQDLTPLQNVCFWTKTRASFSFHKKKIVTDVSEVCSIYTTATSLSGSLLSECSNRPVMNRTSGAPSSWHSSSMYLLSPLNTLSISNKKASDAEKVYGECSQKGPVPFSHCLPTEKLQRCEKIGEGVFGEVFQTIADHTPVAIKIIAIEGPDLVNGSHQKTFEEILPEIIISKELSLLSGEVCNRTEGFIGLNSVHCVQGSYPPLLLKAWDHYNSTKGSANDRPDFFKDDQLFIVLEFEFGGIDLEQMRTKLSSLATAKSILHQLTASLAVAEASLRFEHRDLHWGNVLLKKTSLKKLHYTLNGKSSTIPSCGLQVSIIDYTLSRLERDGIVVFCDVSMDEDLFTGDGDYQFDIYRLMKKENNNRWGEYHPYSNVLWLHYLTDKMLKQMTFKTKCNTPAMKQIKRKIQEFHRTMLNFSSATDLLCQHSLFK

[2] = target: Phosphatidylinositol 4-phosphate 3-kinase C2 domain-containing subunit beta (Homo sapiens) (UniProt O00750); assay: Inhibition of PI3K-C2beta (unknown origin) at 5 uM relative to control
[3] = target: T2, Phosphatidylinositol 4,5-bisphosphate 3-kinase catalytic subunit gamma isoform (Homo sapiens, UniProt P48736); assay: Inhibition of PI3K p110gamma (unknown origin) at 5 uM relative to control
Target sequence in this assay (P48736 whole entry, looked up, canonical isoform): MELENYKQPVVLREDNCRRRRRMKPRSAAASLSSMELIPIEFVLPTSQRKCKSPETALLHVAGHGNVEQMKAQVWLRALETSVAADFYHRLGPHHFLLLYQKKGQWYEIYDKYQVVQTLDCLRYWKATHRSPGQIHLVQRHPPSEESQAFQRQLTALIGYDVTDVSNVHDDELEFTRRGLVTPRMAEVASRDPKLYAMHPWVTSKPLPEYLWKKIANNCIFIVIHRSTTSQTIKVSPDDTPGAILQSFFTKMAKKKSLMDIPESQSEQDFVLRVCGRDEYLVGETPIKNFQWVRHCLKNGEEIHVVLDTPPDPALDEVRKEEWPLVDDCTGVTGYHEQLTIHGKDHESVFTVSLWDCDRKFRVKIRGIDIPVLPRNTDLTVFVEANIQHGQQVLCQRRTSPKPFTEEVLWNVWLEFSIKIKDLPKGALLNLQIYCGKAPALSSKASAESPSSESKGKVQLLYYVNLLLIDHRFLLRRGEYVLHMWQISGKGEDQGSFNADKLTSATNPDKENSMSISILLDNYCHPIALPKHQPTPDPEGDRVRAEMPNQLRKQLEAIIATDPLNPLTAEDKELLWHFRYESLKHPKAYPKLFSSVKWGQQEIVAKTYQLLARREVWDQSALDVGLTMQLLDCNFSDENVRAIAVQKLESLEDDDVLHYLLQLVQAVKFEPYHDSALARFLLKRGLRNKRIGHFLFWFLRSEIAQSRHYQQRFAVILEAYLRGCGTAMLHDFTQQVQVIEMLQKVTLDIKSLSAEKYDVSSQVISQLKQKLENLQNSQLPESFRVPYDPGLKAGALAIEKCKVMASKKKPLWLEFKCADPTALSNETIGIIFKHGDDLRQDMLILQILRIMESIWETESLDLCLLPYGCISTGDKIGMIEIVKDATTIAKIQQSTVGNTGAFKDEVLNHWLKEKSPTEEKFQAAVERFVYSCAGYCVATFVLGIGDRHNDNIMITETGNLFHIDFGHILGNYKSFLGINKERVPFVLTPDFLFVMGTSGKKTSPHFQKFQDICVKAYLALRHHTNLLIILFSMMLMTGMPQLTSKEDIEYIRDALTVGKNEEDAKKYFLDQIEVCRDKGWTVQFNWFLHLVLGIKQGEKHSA

[4] = target: Mitogen-activated protein kinase kinase kinase 9 (Homo sapiens) (UniProt P80192); assay: Inhibition of recombinant human GST-tagged MAP3K9 expressed in baculovirus expression system at 1 uM by lantha screen kinase binding assay relative to control
In short: (§1)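 Binding-displacement format: the compound competes with an Alexa Fluor-conjugated tracer for binding to the kinase ATP site, rather than a peptide phosphorylation read-out.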

[5] = Growth inhibition of human U87MG cells after 4 days by MTT assay; format: functional, cell-based, U-87MG ATCC; settings: U-87 MG, 96 h
[6] = target: Serine/threonine-protein kinase pim-1 (Homo sapiens, UniProt P11309); assay: Inhibition of PIM1 (unknown origin) at 1 uM relative to control
In short: (§2)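 Single-point screen at 1 μM compound. Percent inhibition is the mean of two separate measurements, each run in duplicate.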

[7] = target: T1, Serine/threonine-protein kinase haspin (Homo sapiens); assay: Inhibition of Haspin (unknown origin) at 1 uM relative to control; in short: as §2
[8] = target: Serine/threonine-protein kinase haspin (Homo sapiens, UniProt Q8TF76); assay: Inhibition of Haspin (unknown origin)
In short: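 Calculated from means of duplicates differing by less than 7%.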

[9] = target: Phosphatidylinositol 4-phosphate 3-kinase C2 domain-containing subunit beta (Homo sapiens) (UniProt O00750); assay: Inhibition of PI3K-C2beta (unknown origin) at 1 uM relative to control; in short: as §2
[10] = target: Phosphatidylinositol 4,5-bisphosphate 3-kinase catalytic subunit alpha isoform (Homo sapiens, UniProt P42336); assay: Inhibition of PI3K p110alpha (unknown origin) at 1 uM relative to control; in short: as §2
[11] = target: Phosphatidylinositol 4,5-bisphosphate 3-kinase catalytic subunit delta isoform (Homo sapiens, UniProt O00329); assay: Inhibition of PI3K p110delta (unknown origin)
[12] = target: T2, Phosphatidylinositol 4,5-bisphosphate 3-kinase catalytic subunit gamma isoform; assay: Inhibition of PI3K p110gamma (unknown origin) at 1 uM relative to control; in short: as §2
Target sequence in this assay (P48736 whole entry, looked up, canonical isoform): as above

[13] = target: T2, Phosphatidylinositol 4,5-bisphosphate 3-kinase catalytic subunit gamma isoform; assay: Inhibition of PI3K p110gamma (unknown origin)
Target sequence in this assay (P48736 whole entry, canonical isoform): as the sequence (P48736 whole entry, looked up, canonical isoform) above

[14] = target: T3, Dual specificity protein kinase CLK4 (Homo sapiens, UniProt Q9HAZ1); assay: Inhibition of full length recombinant human GST-tagged CLK4 expressed in baculovirus expression system by lantha screen kinase binding assay
In short: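 LanthaScreen binding format: test compound competes with an Alexa Fluor-conjugated tracer for the ATP site. IC50 derived from this displacement, not from peptide phosphorylation.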
Target sequence in this assay (Q9HAZ1 whole entry): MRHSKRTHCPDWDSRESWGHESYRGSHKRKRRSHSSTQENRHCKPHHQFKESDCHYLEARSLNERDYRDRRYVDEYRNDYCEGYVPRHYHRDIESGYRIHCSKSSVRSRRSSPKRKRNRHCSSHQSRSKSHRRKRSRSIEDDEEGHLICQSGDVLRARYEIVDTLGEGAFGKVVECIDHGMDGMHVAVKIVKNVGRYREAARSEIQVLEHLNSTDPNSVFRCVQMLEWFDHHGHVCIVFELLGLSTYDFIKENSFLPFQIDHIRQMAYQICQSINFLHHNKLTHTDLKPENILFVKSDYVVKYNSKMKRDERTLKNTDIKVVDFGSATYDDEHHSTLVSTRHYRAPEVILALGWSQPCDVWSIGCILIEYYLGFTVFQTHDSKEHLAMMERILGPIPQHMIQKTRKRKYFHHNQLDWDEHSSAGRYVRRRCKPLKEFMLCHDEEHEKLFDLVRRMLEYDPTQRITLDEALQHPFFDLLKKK

[15] = target: T4, Phosphatidylinositol 4,5-bisphosphate 3-kinase catalytic subunit delta isoform (Homo sapiens) (UniProt O00329); settings: 1 uM
T4 sequence (whole entry): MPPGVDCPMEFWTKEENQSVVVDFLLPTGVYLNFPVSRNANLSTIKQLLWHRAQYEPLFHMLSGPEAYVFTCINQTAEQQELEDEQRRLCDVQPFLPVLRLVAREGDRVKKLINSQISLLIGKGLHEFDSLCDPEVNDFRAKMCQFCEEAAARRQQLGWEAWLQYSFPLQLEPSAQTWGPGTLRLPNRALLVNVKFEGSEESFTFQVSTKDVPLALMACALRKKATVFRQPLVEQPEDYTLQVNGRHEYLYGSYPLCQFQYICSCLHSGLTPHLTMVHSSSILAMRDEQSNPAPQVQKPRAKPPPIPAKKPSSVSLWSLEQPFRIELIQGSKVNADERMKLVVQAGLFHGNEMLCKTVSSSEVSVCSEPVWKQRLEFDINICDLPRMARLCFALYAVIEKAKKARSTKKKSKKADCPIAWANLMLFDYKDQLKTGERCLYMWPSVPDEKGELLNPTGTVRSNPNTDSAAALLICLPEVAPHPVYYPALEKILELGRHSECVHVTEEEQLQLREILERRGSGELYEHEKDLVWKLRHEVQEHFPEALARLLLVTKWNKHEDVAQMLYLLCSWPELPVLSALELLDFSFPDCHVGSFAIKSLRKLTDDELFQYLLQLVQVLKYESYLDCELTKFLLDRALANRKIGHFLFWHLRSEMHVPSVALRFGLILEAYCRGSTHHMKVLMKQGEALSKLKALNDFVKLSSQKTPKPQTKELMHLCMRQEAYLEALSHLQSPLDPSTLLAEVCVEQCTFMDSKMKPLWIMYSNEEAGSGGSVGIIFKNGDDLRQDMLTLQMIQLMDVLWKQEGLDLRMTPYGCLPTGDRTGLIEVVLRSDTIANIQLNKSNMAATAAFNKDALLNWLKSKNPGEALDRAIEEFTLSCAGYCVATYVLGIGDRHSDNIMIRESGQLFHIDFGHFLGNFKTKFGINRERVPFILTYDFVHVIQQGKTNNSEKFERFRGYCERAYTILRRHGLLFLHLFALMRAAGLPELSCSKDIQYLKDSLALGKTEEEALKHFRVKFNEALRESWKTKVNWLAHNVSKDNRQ

[16] = target: T3, Dual specificity protein kinase CLK4; settings: 1 uM
Target sequence in this assay (Q9HAZ1 whole entry, looked up): as the sequence (Q9HAZ1 whole entry) above

[17] = target: Mitogen-activated protein kinase kinase kinase 9 (Homo sapiens) (UniProt P80192); assay: Inhibition of recombinant human GST-tagged MAP3K9 expressed in baculovirus expression system at 5 uM by lantha screen kinase binding assay relative to control; in short: as §1

Chain of Phosphatidylinositol 4-phosphate 3-kinase C2 domain-containing subunit beta (Homo sapiens) (O00750 whole entry, the tested form may be a part, canonical isoform): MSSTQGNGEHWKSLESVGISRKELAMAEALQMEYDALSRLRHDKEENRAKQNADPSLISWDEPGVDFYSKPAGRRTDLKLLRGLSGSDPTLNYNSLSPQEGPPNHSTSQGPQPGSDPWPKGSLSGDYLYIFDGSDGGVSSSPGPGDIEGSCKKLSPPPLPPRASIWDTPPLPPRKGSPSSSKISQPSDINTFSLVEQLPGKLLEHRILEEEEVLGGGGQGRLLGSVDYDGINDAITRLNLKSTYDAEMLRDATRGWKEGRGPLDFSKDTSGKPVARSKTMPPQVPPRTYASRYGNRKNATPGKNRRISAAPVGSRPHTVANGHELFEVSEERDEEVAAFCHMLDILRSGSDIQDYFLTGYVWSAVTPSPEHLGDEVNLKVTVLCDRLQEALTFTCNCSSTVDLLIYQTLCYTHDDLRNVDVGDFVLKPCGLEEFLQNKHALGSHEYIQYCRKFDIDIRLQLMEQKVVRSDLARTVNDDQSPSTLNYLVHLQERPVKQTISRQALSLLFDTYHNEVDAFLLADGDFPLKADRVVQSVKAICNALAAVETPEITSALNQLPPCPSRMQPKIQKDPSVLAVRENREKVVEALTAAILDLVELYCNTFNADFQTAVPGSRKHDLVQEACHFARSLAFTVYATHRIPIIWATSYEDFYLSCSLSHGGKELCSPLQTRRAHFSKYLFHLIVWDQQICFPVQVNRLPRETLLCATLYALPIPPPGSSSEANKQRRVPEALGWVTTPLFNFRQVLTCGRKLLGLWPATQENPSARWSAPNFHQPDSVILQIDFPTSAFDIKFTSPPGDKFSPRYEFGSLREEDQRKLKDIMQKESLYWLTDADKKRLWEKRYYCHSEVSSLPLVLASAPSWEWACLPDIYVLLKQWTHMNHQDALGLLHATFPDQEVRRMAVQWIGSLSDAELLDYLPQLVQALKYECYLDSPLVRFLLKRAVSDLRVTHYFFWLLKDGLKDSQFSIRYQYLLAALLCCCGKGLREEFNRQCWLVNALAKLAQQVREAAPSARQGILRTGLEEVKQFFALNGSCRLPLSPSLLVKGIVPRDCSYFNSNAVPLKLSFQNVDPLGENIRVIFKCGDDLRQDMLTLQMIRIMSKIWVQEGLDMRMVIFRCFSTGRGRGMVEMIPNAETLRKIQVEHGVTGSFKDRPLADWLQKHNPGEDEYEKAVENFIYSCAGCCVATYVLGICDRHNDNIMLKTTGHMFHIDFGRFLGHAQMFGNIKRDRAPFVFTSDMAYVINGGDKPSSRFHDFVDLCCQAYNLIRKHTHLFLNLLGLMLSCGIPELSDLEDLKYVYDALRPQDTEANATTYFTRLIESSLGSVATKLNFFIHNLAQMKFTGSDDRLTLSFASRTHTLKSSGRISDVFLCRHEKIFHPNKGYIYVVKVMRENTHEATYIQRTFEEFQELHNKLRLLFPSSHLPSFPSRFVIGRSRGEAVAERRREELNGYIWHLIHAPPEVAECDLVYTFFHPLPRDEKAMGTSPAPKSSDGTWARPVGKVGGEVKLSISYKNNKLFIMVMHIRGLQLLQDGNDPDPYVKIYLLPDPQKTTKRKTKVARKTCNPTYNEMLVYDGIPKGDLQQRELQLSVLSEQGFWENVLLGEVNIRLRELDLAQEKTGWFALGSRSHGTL
Chain of Mitogen-activated protein kinase kinase kinase 9 (Homo sapiens) (P80192 whole entry, looked up): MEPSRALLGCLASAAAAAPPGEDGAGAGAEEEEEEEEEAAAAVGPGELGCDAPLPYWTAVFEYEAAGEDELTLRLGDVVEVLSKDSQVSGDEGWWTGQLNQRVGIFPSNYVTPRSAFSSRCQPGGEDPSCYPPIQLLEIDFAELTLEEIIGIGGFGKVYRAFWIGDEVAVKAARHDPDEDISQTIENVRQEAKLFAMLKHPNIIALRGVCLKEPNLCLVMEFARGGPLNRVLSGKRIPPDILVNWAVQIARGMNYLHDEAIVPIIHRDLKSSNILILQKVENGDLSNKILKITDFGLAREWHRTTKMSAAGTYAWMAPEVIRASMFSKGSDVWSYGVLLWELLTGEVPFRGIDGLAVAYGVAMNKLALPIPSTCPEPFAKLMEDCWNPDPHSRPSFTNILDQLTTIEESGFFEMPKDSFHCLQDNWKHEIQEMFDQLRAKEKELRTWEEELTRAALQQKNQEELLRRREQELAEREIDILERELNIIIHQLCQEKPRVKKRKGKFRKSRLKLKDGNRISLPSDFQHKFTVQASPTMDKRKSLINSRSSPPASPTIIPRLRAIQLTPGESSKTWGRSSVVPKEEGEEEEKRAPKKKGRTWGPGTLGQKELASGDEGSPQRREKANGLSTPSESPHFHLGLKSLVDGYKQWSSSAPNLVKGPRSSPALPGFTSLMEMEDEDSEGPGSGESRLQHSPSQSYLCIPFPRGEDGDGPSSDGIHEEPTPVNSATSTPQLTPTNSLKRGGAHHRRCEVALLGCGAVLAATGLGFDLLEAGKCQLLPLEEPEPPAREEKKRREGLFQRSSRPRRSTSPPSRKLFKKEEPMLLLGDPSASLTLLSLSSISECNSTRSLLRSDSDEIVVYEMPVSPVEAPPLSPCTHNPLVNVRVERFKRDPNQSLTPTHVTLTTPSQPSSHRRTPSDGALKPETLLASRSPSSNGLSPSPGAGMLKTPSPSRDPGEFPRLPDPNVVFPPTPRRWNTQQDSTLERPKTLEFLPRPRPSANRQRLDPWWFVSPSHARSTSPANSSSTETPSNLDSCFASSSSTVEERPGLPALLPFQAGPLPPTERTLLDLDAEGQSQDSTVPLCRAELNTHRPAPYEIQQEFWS
Chain of Serine/threonine-protein kinase pim-1 (P11309 whole entry, looked up): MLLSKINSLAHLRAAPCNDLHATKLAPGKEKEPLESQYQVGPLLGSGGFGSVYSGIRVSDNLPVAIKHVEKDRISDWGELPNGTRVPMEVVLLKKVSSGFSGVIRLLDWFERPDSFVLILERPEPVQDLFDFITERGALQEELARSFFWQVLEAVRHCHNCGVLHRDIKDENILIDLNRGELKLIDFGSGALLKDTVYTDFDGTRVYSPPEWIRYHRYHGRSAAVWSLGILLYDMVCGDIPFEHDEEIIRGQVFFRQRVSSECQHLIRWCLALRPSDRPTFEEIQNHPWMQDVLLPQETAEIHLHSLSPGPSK

Structure (SMILES): O=C1OCC/C1=C\c1ccc2ncsc2c1
- inhibition [1]: 75%
- inhibition [2]: 13%
- inhibition [3]: 79%

Structure (SMILES): O=C1NC(=S)S/C1=C\c1ccc2ncccc2c1
- inhibition [4]: 2%
- IC50 [5]: 200 nM
- inhibition [6]: 89%
- inhibition [7]: 93%
- IC50 [8]: 259 nM
- inhibition [9]: 62%
- inhibition [10]: 100%
- IC50 [11]: 16.1 nM
- inhibition [12]: 97%
- IC50 [13]: 2.3 nM
- IC50 [14]: 17.8 nM
- inhibition [15]: 97%
- inhibition [16]: 97%

Structure (SMILES): O=C1NC(=S)S/C1=C\c1ccc2ncsc2c1
- inhibition [17]: inactive
- IC50 [5]: 560 nM
- inhibition [7]: 93%
- IC50 [8]: 255 nM
- inhibition [9]: 56%
- inhibition [10]: 98%
- IC50 [11]: 12.4 nM
- inhibition [12]: 97%
- IC50 [13]: 2.3 nM
- IC50 [14]: 31.8 nM
- inhibition [15]: 90%

Structure (SMILES): CC1C/C(=C\c2ccc3c(c2)CCO3)C(=O)O1 (stereo not given)
- inhibition [1]: 43%
- inhibition [2]: 8%
- inhibition [3]: 75%
